PHOSPHO1 block: PHOSPHO1 (human) inhibition; 290,000 compounds, 1.1% hits; recombinant PHOSPHO1, absorbance phosphatase assay; inhibition, % at 13.3 µM; Q8TCT1; in the data active = inhibition above about 60%
Target sequence (Q8TCT1 whole entry, looked up): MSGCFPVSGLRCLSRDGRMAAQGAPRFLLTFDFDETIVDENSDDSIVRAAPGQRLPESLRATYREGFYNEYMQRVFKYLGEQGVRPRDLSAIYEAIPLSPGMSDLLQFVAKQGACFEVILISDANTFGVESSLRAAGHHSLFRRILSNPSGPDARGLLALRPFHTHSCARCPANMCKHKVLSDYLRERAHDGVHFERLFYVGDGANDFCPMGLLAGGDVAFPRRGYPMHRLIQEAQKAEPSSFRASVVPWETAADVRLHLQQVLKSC
MrgX1 antagonist: blocks BAM8-22 activation of human MrgX1 receptor; 310,000 compounds, 1.3% hits; Q96LB2; MRGX1-HEK293 calcium flux, Fluo-4, BAM8-22 antagonism; active compounds read low; B-score at 10 µM;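 active = calcium-response B-score plate-corrected more than 3 library SD below zero, starting fluorescence within 5 deviations, no agonist response on first addition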;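 also: peak minus trough fluorescence over baseline after final BAM8-22 challenge near maximal dose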
Target sequence (Q96LB2 whole entry, looked up): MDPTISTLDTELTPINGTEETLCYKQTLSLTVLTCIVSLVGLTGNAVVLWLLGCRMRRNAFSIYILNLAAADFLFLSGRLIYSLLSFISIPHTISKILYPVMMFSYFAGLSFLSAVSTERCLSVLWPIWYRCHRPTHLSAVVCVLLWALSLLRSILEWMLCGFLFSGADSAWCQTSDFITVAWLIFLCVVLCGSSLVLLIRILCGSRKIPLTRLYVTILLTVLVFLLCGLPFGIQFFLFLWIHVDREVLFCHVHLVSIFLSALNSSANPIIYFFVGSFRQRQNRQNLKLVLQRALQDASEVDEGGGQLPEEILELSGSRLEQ
RGS4 act: RGS4 potentiation or activation. HEK293 M3R/inducible RGS4, carbachol calcium flux Fluo4; active compounds read low. B-score at 10 µM. 310,000 compounds, 0.92% hits. AID 463111;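 active = B-score of the integrated calcium signal more than 4 SD below the library mean, with starting fluorescence not abnormally high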;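 also: negative B-score means reduced calcium response which marks RGS4 activation or potentiation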
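Material: Inducible-RGS4 HEK293 cells carrying M3 receptor; also added: carbachol at ECmax as muscarinic agonist stimulus; incubation: compound preincubation 20 min at room temperature before agonist; signal: Fluo4-AM (2 µM) calcium-flux fluorescence, kinetic read; measure: integrated calcium ratio converted to B score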
MrgX1 PAM: human MrgX1 positive allosteric modulation, primary screen; 310,000 compounds, 0.63% hits; Q96LB2; MrgX1-HEK293, Fluo-4 calcium flux, FDSS; active compounds read high; B-score at 10 µM;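 active = plate-corrected calcium response at least 3 library SD above typical, normal starting fluorescence, not activating the receptor alone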;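 also: compound read alongside a low EC10 to EC30 dose of BAM8-22 agonist; peak minus trough fluorescence over baseline measured at the second addition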
MrgX1 ag: agonists of human MrgX1 receptor; Q96LB2; MrgX1-HEK293 cells, Fluo-4 calcium fluorescence, agonist mode; active compounds read high; B-score at 10 µM; 310,000 compounds, 0.44% hits;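 active = calcium response B-score plate-corrected fluorescence ratio at least 3 library SD, with starting fluorescence B-score inside 5 SD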
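Material: MrgX1-expressing HEK293 cells / Dosing: compound as first of three additions / Incubation: overnight seeding, then 1 h dark dye loading / Signal: Fluo-4 NW calcium fluorescence / Evaluation: B-scored fluorescence response ratio / Benchmarks: positive and negative control wells on each plate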
RGS4 block: human RGS4 inhibition; 310,000 compounds, 0.45% hits; HEK293 M3R/RGS4 inducible, Fluo-4 calcium flux; active compounds read high; triggered by carbachol at its EC20; B-score at 10 µM; P49798;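 active = B-score, a plate-corrected calcium signal, over three deviations above library mean, with baseline fluorescence within five deviations of library mean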;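 also: RGS4 expression induced by doxycycline in cells with stable M3 receptor; B-score is computed from the integrated fluorescence ratio over baseline after carbachol; higher B-score means a larger calcium signal and so more RGS4 inhibition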
Target sequence (P49798 whole entry, looked up): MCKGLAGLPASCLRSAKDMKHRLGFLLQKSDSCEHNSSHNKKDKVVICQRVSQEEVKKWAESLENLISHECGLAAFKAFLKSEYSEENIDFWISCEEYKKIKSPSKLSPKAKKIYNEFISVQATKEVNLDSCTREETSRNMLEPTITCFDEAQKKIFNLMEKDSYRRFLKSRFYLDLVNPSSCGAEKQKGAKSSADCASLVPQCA
MrgX1 PAM conf: human MrgX1 positive allosteric modulation, re-confirmation; shares compounds with MrgX1 PAM; MrgX1-HEK293, Fluo-4 calcium fluorescence, FDSS; activation (ratio percentage), % at 10 µM; 1,200 compounds, 13% hits; AID 602413;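 active = ratio at least 3 SD above the weak peptide control, stable starting fluorescence, no direct agonism earlier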;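 also: compound followed by low BAM8-22 agonist challenge near EC20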
MrgX1 antag conf: reconfirmed antagonist of human MrgX1 receptor signaling; MrgX1-HEK293, BAM8-22 calcium flux, Fluo-4; active compounds read low; remaining BAM8-22 calcium response % of control (active compounds read low), % at 10 µM; shares compounds with MrgX1 antagonist; 2,300 compounds, 19% hits;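 active = remaining agonist calcium response no higher than 100% minus 3 SD of agonist-only control wells, with starting fluorescence near control levels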;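 also: agonist BAM8-22 given at a near maximal EC90 to ECmax level; peak minus minimum fluorescence divided by baseline after agonist addition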
HEK293 Ca flux: MrgX1 antagonist counter-screen hit in parental HEK293 cells; shares compounds with MrgX1 antagonist; Fluo-4 calcium fluorescence, FDSS; fluorescence ratio F(max-min)/F0 at 10 µM; 4,000 compounds, 2% hits; AID 624111;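 active = duplicate-averaged calcium fluorescence ratio at least three times the standard deviation of buffer wells, a nonspecific response in parental cells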
HEK293 Ca counter: activity in parental HEK293 cells without MrgX1 | shares compounds with MrgX1 antagonist | parental HEK293 calcium flux, Fluo-4 fluorescence ratio; active compounds read high | fluorescence ratio F(max-min)/F0 at 10 µM | 4,000 compounds, 0.4% hits | AID 624114;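 active = calcium fluorescence ratio, averaged over duplicates, at least 3 SD of the buffer-well ratio, meaning a nonspecific response in receptor-free cells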;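 also: untransfected parental HEK293 lacking MrgX1 used as counterscreen for MrgX1 allosteric activators; fluorescence change taken during the second addition on a kinetic imager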
HEK293 Ca cntr2: MrgX1 activator counter-screen hit in parental HEK293 cells; shares compounds with MrgX1 antagonist; Fluo-4 calcium fluorescence (FDSS); active compounds read high; fluorescence ratio F(max-min)/F0 at 10 µM; 4,000 compounds, 8.7% hits;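 active = calcium fluorescence ratio at least three times the spread of buffer wells, meaning a non-specific response in parental cells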
Of the large screens only hits and unclear results are named; the others gave an inactive call (follow-up assays come after a bar, where shown). Most compounds without a hit are left out; they make up all but 4.5% or so of the library.

COc1ccc(/C=C2/C(=N)N3C(=NC2=O)Sc2cc(S(C)(=O)=O)ccc23)cc1OC	MrgX1 PAM 37.1 | MrgX1 PAM conf 17.4% | HEK293 Ca flux inactive | HEK293 Ca counter inactive | HEK293 Ca cntr2 inactive
CCOC(=O)c1ccc2c(c1)nc(-c1ccccn1)n2CC	MrgX1 PAM 7.57 | MrgX1 PAM conf inactive | HEK293 Ca flux inactive | HEK293 Ca counter inactive | HEK293 Ca cntr2 inactive
O=C(NCC(c1ccco1)N1CCN(c2ccccc2F)CC1)C(=O)NC1CC1 (stereo not drawn)	none (no result: PHOSPHO1 block)
Cc1cc(C)cc(-c2nnc(SCc3ccc(C(=O)O)cc3)o2)c1	MrgX1 PAM 7.4 | MrgX1 PAM conf inactive | HEK293 Ca flux inactive | HEK293 Ca counter inactive | HEK293 Ca cntr2 inactive
O=C1c2ccccc2C(=O)C1c1ccc(Br)cc1	none
Cc1ccc2nc(SCC(=O)NCc3cccs3)[nH]c2c1	none
c1ccc(-c2cc3c(N4CCCCC4)ncnc3s2)cc1	MrgX1 PAM 8.89 | MrgX1 PAM conf inactive | HEK293 Ca flux inactive | HEK293 Ca counter inactive | HEK293 Ca cntr2 inactive
O=C(CSC1=NCCN1)NC(c1ccccc1)c1ccccc1	MrgX1 PAM 13.4 | MrgX1 PAM conf inactive | HEK293 Ca flux inactive | HEK293 Ca counter inactive | HEK293 Ca cntr2 inactive
O=C(N/N=C/C1CC=CCC1)c1cc(-c2cccnc2)nc2ccccc12 (stereo not drawn)	none
CN1CCCC(OC(=O)c2ccccc2Br)C1 (stereo not drawn)	MrgX1 PAM 6.57 | MrgX1 PAM conf inactive | HEK293 Ca flux inactive | HEK293 Ca counter inactive | HEK293 Ca cntr2 inactive
CCOC(=O)c1c(-c2cccs2)csc1NC(=O)C(C)(C)C	MrgX1 PAM 12 | MrgX1 PAM conf inactive | HEK293 Ca flux inactive | HEK293 Ca counter inactive | HEK293 Ca cntr2 inactive
COCCn1c(Cc2cccn2C)nnc1SCC(=O)NCc1ccc2c(c1)OCO2	none
CCCOC(=O)Cn1cnc2scc(-c3ccc(C)cc3)c2c1=O	none
COC(=O)c1ccccc1NC(=O)COc1ccccc1	none
O=C(COC(=O)c1ccc(S(=O)(=O)NCc2ccco2)cc1)Nc1ncc(Cl)cc1Cl	none
CCCCNC(=O)C1CCN(S(=O)(=O)N2CCCCCC2)CC1	none
CC1CCN(C2CCN(S(=O)(=O)c3ccc(F)cc3)CC2)CC1	none
Cc1cccc(NNC(=O)c2c(F)cccc2Cl)c1	none
CN(C)C(=O)c1cn(-c2ccccc2)nc1-c1cc2ccccc2oc1=O	none
COc1ccc(NC(=O)c2csc3c2CCCCC3)c(OC)c1	MrgX1 PAM 19.5 | MrgX1 PAM conf inactive | HEK293 Ca flux inactive | HEK293 Ca counter inactive | HEK293 Ca cntr2 inactive
CC(C)(C)OC(=O)N1CCC2(CC1)Oc1ccc(Cl)cc1C(=O)C21CC(c2ccc(Cl)cc2)=NO1 (stereo not drawn)	none (no result: PHOSPHO1 block)
CC(C)N(C(C)C)S(=O)(=O)c1ccc(Cl)nc1	MrgX1 PAM 7.69 | MrgX1 PAM conf inactive | HEK293 Ca flux inactive | HEK293 Ca counter inactive | HEK293 Ca cntr2 inactive
O=C(CSc1nncn1-c1ccccc1)Nc1cc(F)ccc1F	none
COc1cccc(OC)c1C(=O)NC(=S)N1CCCCC1c1cccnc1 (stereo not drawn)	none
CC1(C)Cc2cccc(Oc3ccc(S(=O)(=O)N4CCCCC4)cn3)c2O1	MrgX1 PAM 11 | MrgX1 PAM conf inactive | HEK293 Ca flux inactive | HEK293 Ca counter inactive | HEK293 Ca cntr2 inactive
CN(C)C(=O)c1cn(-c2ccccc2)nc1-c1cc2ccccc2o1	MrgX1 PAM 8 | MrgX1 PAM conf inactive | HEK293 Ca flux inactive | HEK293 Ca counter inactive | HEK293 Ca cntr2 inactive
O=C(COc1ccccc1Cl)NCCC1=CCCCC1	MrgX1 PAM 18 | MrgX1 PAM conf inactive | HEK293 Ca flux inactive | HEK293 Ca counter inactive | HEK293 Ca cntr2 inactive
Clc1ccc(CSc2cc3c(nn2)-c2ccccc2CC3)cc1	MrgX1 PAM 8 | MrgX1 PAM conf inactive | HEK293 Ca flux inactive | HEK293 Ca counter 48 | HEK293 Ca cntr2 inactive
CCOC(=O)c1c(NC(=O)C2CCCCC2C(=O)O)sc2c1CCCCC2 (stereo not drawn)	MrgX1 PAM 16 | MrgX1 PAM conf inactive | HEK293 Ca flux inactive | HEK293 Ca counter inactive | HEK293 Ca cntr2 inactive
CCn1nc(C)c(Br)c1Nc1ccc(Br)cc1	none
O=C(c1ccc(N2CCN(C3CC(=O)N(Cc4cccs4)C3=O)CC2)cc1)c1cccnc1 (stereo not drawn)	MrgX1 antagonist -5.1, MrgX1 PAM 9 | MrgX1 PAM conf 3.0% | MrgX1 antag conf 83.8% | HEK293 Ca flux inactive | HEK293 Ca counter inactive | HEK293 Ca cntr2 inactive
CCc1ccc(Oc2cc(Cl)nc(N)n2)cc1	MrgX1 PAM 12 | MrgX1 PAM conf inactive | HEK293 Ca flux inactive | HEK293 Ca counter inactive | HEK293 Ca cntr2 inactive
CC1(C)CC(=O)c2sc(NS(=O)(=O)c3ccccc3)nc2C1	MrgX1 PAM 13 | MrgX1 PAM conf inactive | HEK293 Ca flux inactive | HEK293 Ca counter inactive | HEK293 Ca cntr2 inactive
C=CCNC(=S)Nc1ccc(OC)c(S(=O)(=O)N2CCOCC2)c1	MrgX1 PAM 8.7 | MrgX1 PAM conf inactive | HEK293 Ca flux inactive | HEK293 Ca counter inactive | HEK293 Ca cntr2 inactive
COc1cccc(C(=O)Nc2nnc(-c3ccc(Cl)cc3)o2)c1	MrgX1 PAM 8.4 | MrgX1 PAM conf inactive | HEK293 Ca flux inactive | HEK293 Ca counter inactive | HEK293 Ca cntr2 inactive
OCC1(CCOc2ccccc2)CCN(Cc2cn[nH]c2-c2ccc(F)cc2)CC1	MrgX1 PAM 10.6 | MrgX1 PAM conf inactive | HEK293 Ca flux inactive | HEK293 Ca counter inactive | HEK293 Ca cntr2 inactive
N#CC(c1ccc(=O)[nH]n1)c1ccc(Cl)cc1Cl (stereo not drawn)	none
CN(C)S(=O)(=O)Oc1cccc(C(=O)Nc2ccc(Cl)cc2)c1	MrgX1 PAM 7.7 | MrgX1 PAM conf inactive | HEK293 Ca flux inactive | HEK293 Ca counter inactive | HEK293 Ca cntr2 inactive
CC(C)C(C)NC(=O)COC(=O)c1cc(S(=O)(=O)N(C)C)ccc1N1CCCC1 (stereo not drawn)	none
Cn1c(=O)c2c(nc(N3CCCCCC3)n2CCSc2nc3ccccc3o2)n(C)c1=O	MrgX1 PAM 7.1 | MrgX1 PAM conf inactive | HEK293 Ca flux inactive | HEK293 Ca counter inactive | HEK293 Ca cntr2 inactive
